Test results taken from article PMC6387680 (Leukemia & lymphoma, 2011).
Values joined by “and” are separate entries in the source; they are usually repeats but may differ in a detail not shown here. Equal values may be shown once.

What was measured:
lymphocyte count = details: associated with decreasing lymph node size; cited from earlier work
Neoplastic B cells = assay: In vivo apoptosis by annexin V-FITC flow cytometry of peripheral blood; parameters: species or system human; details: for Peak value of apoptosis (annexin V-positive cells): CLL patient; for apoptotic B cells positive for CD19 and annexin V: time point not stated
Procedure, shortened: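 Peripheral blood was stained within 12 h of collection. Erythrocytes were lysed (150 mM NH4Cl, 10 mM KHCO3, 0.1 mM EDTA; 10 min, room temperature), spun 500 × g for 15 min and washed twice in PBS/0.1% NaN3. Cells were co-stained 30 min with annexin V-FITC plus tumour-marker antibodies (CD19, CD5 for CLL). Four-colour flow, ≥5000 lymphocytes per tube. Controls were thawed lymphocytes (positive) and fresh whole blood (negative).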

[1] = tested on: patients with refractory neoplasms; details: cited from earlier work
[2] = Plasma UCN-01 pharmacokinetics; assay type: in vivo, human
[3] = tested on: patients with relapsed lymphoma or CLL; assay: Toxicity of cycle 1 UCN-01 alone; assay type: in vivo, human
[4] = tested on: absolute lymphocyte count (ALC); assay: Absolute lymphocyte count after UCN-01; assay type: in vivo, human
[5] = tested on: patients with refractory solid tumors; details: 24 patients; cited from earlier work
[6] = human, plasma, iv, 45 mg/m^2/day
[7] = median, n=15, cycle 1, 72 h IV infusion at 45 mg/m^2/day
[8] = cycle 1 UCN-01 alone, n (%) of 18 patients

For CC[C@H](Nc1ncnc2[nH]cnc12)c1nc2cccc(F)c2c(=O)n1-c1ccccc1 [CAL-101], the “patients with an increase in lymphocyte count” value (lymphocyte count) is given as 60%.
In the case of CN[C@@H]1C[C@H]2O[C@@](C)([C@@H]1OC)n1c3ccccc3c3c4c(c5c6ccccc6n2c5c31)C(=O)N[C@@H]4O [UCN-01, 7-hydroxystaurosporine], the “Peak value of apoptosis (annexin V-positive cells)” value (Neoplastic B cells; day 4 of cycle 1) is reported as 15%, the “Peak value of apoptosis (annexin V-positive cells)” value (Neoplastic B cells; day 28 of cycle 1) is reported as 8% and the “apoptotic B cells positive for CD19 and annexin V” value (“apoptotic B cells positive” below) (Neoplastic B cells; patient 10, Figure 2 (B), low level) is reported as 2.6%. For the same molecule, the “apoptotic B cells positive” value (Neoplastic B cells; patient 17, Figure 2 (C), low level) was 3.8%, the “apoptotic B cells positive” value (Neoplastic B cells; patient 17, Figure 2 (E), high level) was 38.9% and the “MTD / recommended phase II dose” value ([1]; 3-day infusion) was 42.5 mg/m^2/day. For the same molecule, the “grade 4 hyperglycemia, patients” value ([1]; 42.5 dose level, complicated by steroids) was 1/9, the significant hematopoietic toxicity [1] was “None of the patients had significant hematopoietic toxicity” and the “dose level at which DLT (> grade 3) occurred” value ([1]; nausea/vomiting, hyperglycemia, transient hypoxia) was 53 mg/m^2/ day. For the same molecule, the “difference in UCN-01 CLtot between cycle 1 (without FAMP) and cycle 2 (with FAMP)” value ([2]; five evaluable patients, paired t-test p = 0.27) was “no intra-individual difference”, the Vd ([2]; human, plasma, intravenous, 45 mg/m^2/day) was 3 to 18 L and the AUC(0-inf) [2, 6] was 7260 µg·h/mL. The Cmax [2, 6] was 16700 ng/mL, the VλZ [2, 7] was 7.4 L and the “t1/2 (terminal)” value [2, 7] was 15.02 days. For the same molecule, the “grade 4 hyperuricemia, patients” value ([3]; among the three patients with tumor lysis syndrome) was “three”, the “Single episodes of grade 2 toxicities” value ([3]; cycle 1 UCN-01 alone) was “an elevated bicarbonate level, circulation cardiac-other, constipation, an elevated CPK, depression, dyspepsia, pruritus, and taste disturbance” and the “grade 3 toxicities that occurred one time during cycle 1” value ([3]; cycle 1 UCN-01 alone) was “isolated elevated SGPT and one episode of febrile neutropenia”. The “Amylase, grade 2 or 3 toxicity” value [3, 8] was 2(11%), the “Creatinine, grade 2 or 3 toxicity” value [3, 8] was 4(22%) and the “Headache, grade 2 or 3 toxicity” value [3, 8] was 8(44%). The “Hemoglobin, grade 2 or 3 toxicity” value [3, 8] was 6(33%), the “Hyperglycemia, grade 2 or 3 toxicity” value [3, 8] was 12(67%) and the “Hypermagnesemia, grade 2 or 3 toxicity” value [3, 8] was 3(16%). For the same molecule, the “Hypoalbuminemia, grade 2 or 3 toxicity” value [3, 8] was 2(11%), the “Hypocalcemia, grade 2 or 3 toxicity” value [3, 8] was 6(33%) and the “Hyponatremia, grade 2 or 3 toxicity” value [3, 8] was 2(11%). The “Hypoxia, grade 2 or 3 toxicity” value [3, 8] was 6(33%), the “Inf w/o neut (infection without neutropenia), grade 2 or 3 toxicity” value [3, 8] was 2(11%) and the “Leukopenia, grade 2 or 3 toxicity” value [3, 8] was 3(16%). The “Lymphopenia, grade 2 or 3 toxicity” value [3, 8] was 5(27%), the “Myalgia, grade 2 or 3 toxicity” value [3, 8] was 2(11%) and the “Nausea, grade 2 or 3 toxicity” value [3, 8] was 8(44%). The “Neutropenia, grade 2 or 3 toxicity” value [3, 8] was 4(22%), the “Rash/desquamation, grade 2 or 3 toxicity” value [3, 8] was 2(11%) and the “SGOT (AST), grade 2 or 3 toxicity” value [3, 8] was 3(16%). The “Stomatitis, grade 2 or 3 toxicity” value [3, 8] was 3(16%), the “Sup/vnt arrh (supraventricular arrhythmia), grade 2 or 3 toxicity” value [3, 8] was 2(11%) and the “Trans prbcs (transfused packed red blood cells), grade 2 or 3 toxicity” value [3, 8] was 3(16%). For the same molecule, the “Tumor lysis, grade 2 or 3 toxicity” value [3, 8] was 3(16%), the “Vomiting, grade 2 or 3 toxicity” value [3, 8] was 4(22%) and the “tumor lysis syndrome (grade 3, CTCAE v2), patients” value ([3]; in vivo) was “Three”. The “Hypocalcemia (grade 2), patients” value ([3]; six patients) was 33%, the creatinine peak ([3]; tumor lysis patients with renal dysfunction) was 2.1 mg/dL and the “serum blood urea nitrogen [BUN] peak” value ([3]; two tumor lysis patients with renal dysfunction) was 66 mg/dL and 40 mg/dL. The “day of peak lymphocytosis” value ([4]; cycle 1) was at most 4 days, the “increase in the absolute lymphocyte count (ALC)” value ([4]; first three of four patients with CLL, first cycle of UCN-01 alone) was 2.0–2.7 fold and the “patients with lymphocytosis following UCN-01” value ([4]; in vivo) was 15 of 18. The objective responses [5] was “no objective responses” and the toxicities noted [5] was “grade 1–2 nausea, vomiting, hyperglycemia, and hypotension”.
